Laboratory results from paper PMC2885444 (The Biochemical journal, 2009).

Legend:
CHD4 PHD2 finger = CHD4 PHD2 finger (Homo sapiens, UniProt Q14839); test: NMR titration; format: binding; conditions: for NMR exchange regime: 1H,15N HSQC titration, NMR time scale
[1] = test system: CHD4 PHD2 finger (GST-fusion); format: binding; conditions: C-terminal biotinylated peptides (residues 1–21; H3K27/H3K36 residues 21–44), streptavidin–Sepharose beads, 50 mM Tris pH 7.5, 150 mM NaCl, 0.05% Nonidet P-40; anti-GST HRP detection
CHD4 PHD2 F448A mutant = test: Binding and NMR of F448A mutant; conditions: F448A mutant vs wild-type
In short: (§1)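 Point mutant of the PHD2 finger was made by PCR mutagenesis and expressed as a GST fusion in E. coli BL21(DE3) pLysS on ¹⁵NH₄Cl minimal medium. It was purified on glutathione beads, tag-cleaved, then held in 20 mM Tris pH 6.8–7.5, 150 mM NaCl, 10 mM DTT and 1 mM NaN₃. ¹H,¹⁵N HSQC was run at 500 MHz with increasing 12-mer histone tail peptides. Kd came from a nonlinear least-squares fit of normalized shift changes.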

[2] = test system: CHD4 PHD2 finger, Asp^454 substituted with valine; test: Binding of PHD2 with Asp454 substituted with valine; conditions: Asp454 to valine mutant
CHD4 PHD2 E447A mutant = CHD4 PHD2 E447A mutant (Homo sapiens, UniProt Q14839, E450A); test: NMR titration, E447A mutant; format: binding
In short: as §1

CHD4 PHD2 C460W mutant = CHD4 PHD2 C460W mutant (Homo sapiens, UniProt Q14839, C463W); test: NMR titration, C460W mutant; format: binding
In short: as §1

[3] = test system: PHD fingers of BHC80 and AIRE (mutants); conditions: aspartate to alanine or hydrophobic residue to tryptophan; ref [17],[27]; cited from earlier work

Chain of CHD4 PHD2 finger (Q14839 449-496 limits assumed): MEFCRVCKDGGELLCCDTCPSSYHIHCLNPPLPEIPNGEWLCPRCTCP
Chain of CHD4 PHD2 E447A mutant (Q14839 449-496 E450A limits assumed): as the sequence (Q14839 449-496 limits assumed) above, with E2A counted along it
Chain of CHD4 PHD2 C460W mutant (Q14839 449-496 C463W limits assumed): as the sequence (Q14839 449-496 limits assumed) above, with C15W counted along it

## H3(3-10): peptide comprising residues Thr^3–Ser^10 but lacking Ala^1 and Arg^2 (TKQTARKS)
CHD4 PHD2 finger; wild-type PHD2, even a 10-fold excess of peptide
  NMR changes on titration: no changes

## H3K4me1: histone H3 mono-methylated at Lys^4
[1]
  Binding in pull-down (Western blot): significantly weaker

## H3K4me3: histone H3 tri-methylated at Lys^4
[1]
  Binding in pull-down (Western blot): significantly weaker
CHD4 PHD2 finger
  NMR exchange regime: fast exchange regime

## H3K9ac: histone H3 acetylated at Lys^9 (20-mer, Anaspec, in NMR; residues 1–21 in pull-down)
CHD4 PHD2 F448A mutant
  Binding compared with wild-type: more weakly
CHD4 PHD2 finger
  NMR exchange regime: intermediate-to-fast exchange regime

## H3K9me1: histone H3 mono-methylated at Lys^9
[1]
  Binding in pull-down (Western blot): able to recognize

## H3K9me3: histone H3 tri-methylated at Lys^9
[2]
  Binding compared with wild-type: significantly compromised
CHD4 PHD2 F448A mutant
  Binding compared with wild-type: more weakly
CHD4 PHD2 finger
  NMR exchange regime: intermediate-to-fast exchange regime

## unmodified H3: unmodified histone H3 N-terminal tail peptide (residues 1–21 biotinylated in pull-down; 12-mer in NMR)
CHD4 PHD2 E447A mutant; E447A mutant
  Kd: 900 µM
CHD4 PHD2 E447A mutant; E447A mutant vs wild-type
  Binding compared with wild-type: significantly weaker
CHD4 PHD2 C460W mutant; C460W mutant
  Kd: 3.7 mM
CHD4 PHD2 C460W mutant; C460W mutant vs wild-type
  Binding compared with wild-type: significantly weaker
CHD4 PHD2 finger
  NMR exchange regime: intermediate-to-fast exchange regime
[3]
  Interaction with mutant PHD fingers: abolish interactions
